Experimental data from ChEMBL document CHEMBL1122018, “Synthesis and orexigenic activity of some 1-methyl-4-piperidylidene-Substituted pyrrolo[2,1-g][3] benzazepine and dibenzocycloheptene derivatives” (1982).

Legend:
Type in all cases: functional
Felis catus [1] = assay: Average food consumed at the dose of 0.031 mg/kg (po) using 10 cats per dose level at 180 min (control day/ test day); 24/152
Felis catus [2] = assay: Average food consumed at the dose of 0.063 mg/kg (po) using 10 cats per dose level at 180 min (control day/ test day); 26/204
Felis catus [3] = assay: Average food consumed at the dose of 0.016 mg/kg (po) using 10 cats per dose level at 30 min (control day/ test day); 25/104
Felis catus [4] = assay: Average food consumed at the dose of 0.063 mg/kg (po) using 10 cats per dose level at 60 min (control day/ test day); 32/138
Felis catus [5] = assay: Average food consumed at the dose of 0.25 mg/kg (po) using 10 cats per dose level at 180 min (control day/ test day); 30/170
Felis catus [6] = assay: Average food consumed at the dose of 0.063 mg/kg (po) using 10 cats per dose level at 30 min (control day/ test day); 33/122
Felis catus [7] = assay: Average food consumed at the dose of 0.016 mg/kg (po) using 10 cats per dose level at 180 min (control day/ test day); 39/190
Felis catus [8] = assay: Average food consumed at the dose of 0.50 mg/kg (po) using 10 cats per dose level at 30 min (control day/ test day); 38/105; conditions: dose 0.5 mg/kg
Method in brief: (§1)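 Cats given test compound suspended in 1% methylcellulose, or 1% methylcellulose placebo, by gavage 30 min before a preweighed test meal. Food was offered in surplus for 3 h, and intake was found by reweighing at 30, 60 and 180 min. Ten cats per dose, each dosed no more than once weekly. Test-day intake was compared with the preceding control day by two-tailed paired t test (p < 0.05); values are mean ± SD.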

Felis catus [9] = assay: Average food consumed at the dose of 0.25 mg/kg (po) using 10 cats per dose level at 60 min (control day/ test day); 26/127; method in brief: as §1
Felis catus [10] = assay: Average food consumed at the dose of 0.016 mg/kg (po) using 10 cats per dose level at 60 min (control day/ test day); 30/137
Felis catus [11] = assay: Average food consumed at the dose of 0.25 mg/kg (po) using 10 cats per dose level at 30 min (control day/ test day); 20/89
Felis catus [12] = assay: Average food consumed at the dose of 0.031 mg/kg (po) using 10 cats per dose level at 30 min (control day/ test day); 20/75
Felis catus [13] = assay: Average food consumed at the dose of 0.50 mg/kg (po) using 10 cats per dose level at 60 min (control day/ test day); 42/155; conditions: dose 0.5 mg/kg; method in brief: as §1
Felis catus [14] = assay: Average food consumed at the dose of 0.50 mg/kg (po) using 10 cats per dose level at 180 min (control day/ test day); 45/221; conditions: dose 0.5 mg/kg; method in brief: as §1
Felis catus [15] = assay: Average food consumed at the dose of 0.031 mg/kg (po) using 10 cats per dose level at 60 min (control day/ test day); 14/95
Felis catus [16] = assay: Average food consumed at the dose of 0.016 mg/kg (po) using 10 cats per dose level at 180 min (control day/ test day); 45/215
Felis catus [17] = assay: Average food consumed at the dose of 0.063 mg/kg (po) using 10 cats per dose level at 60 min (control day/ test day); 22/144
Felis catus [18] = assay: Average food consumed at the dose of 0.50 mg/kg (po) using 10 cats per dose level at 180 min (control day/ test day); 32/234; conditions: dose 0.5 mg/kg; method in brief: as §1
Felis catus [19] = assay: Average food consumed at the dose of 0.063 mg/kg (po) using 10 cats per dose level at 30 min (control day/ test day); 13/120
Felis catus [20] = assay: Average food consumed at the dose of 0.50 mg/kg (po) using 10 cats per dose level at 60 min (control day/ test day); 35/219; conditions: dose 0.5 mg/kg; method in brief: as §1
Felis catus [21] = assay: Average food consumed at the dose of 0.016 mg/kg (po) using 10 cats per dose level at 60 min (control day/ test day); 31/168
Felis catus [22] = assay: Average food consumed at the dose of 0.25 mg/kg (po) using 10 cats per dose level at 30 min (control day/ test day); 38/175; method in brief: as §1
Felis catus [23] = assay: Average food consumed at the dose of 0.016 mg/kg (po) using 10 cats per dose level at 30 min (control day/ test day); 21/142
Felis catus [24] = assay: Average food consumed at the dose of 0.25 mg/kg (po) using 10 cats per dose level at 180 min (control day/ test day); 50/239
Felis catus [25] = assay: Average food consumed at the dose of 0.50 mg/kg (po) using 10 cats per dose level at 30 min (control day/ test day); 39/204; conditions: dose 0.5 mg/kg; method in brief: as §1
Felis catus [26] = assay: Average food consumed at the dose of 0.25 mg/kg (po) using 10 cats per dose level at 60 min (control day/ test day); 39/212; method in brief: as §1
Felis catus [27] = assay: Average food consumed at the dose of 0.063 mg/kg (po) using 10 cats per dose level at 180 min (control day/ test day); 50/190
Felis catus [28] = assay: Average food consumed at the dose of 0.50 mg/kg (po) using 10 cats per dose level at 60 min (control day/ test day); 23/129; conditions: dose 0.5 mg/kg; method in brief: as §1
Felis catus [29] = assay: Average food consumed at the dose of 0.031 mg/kg (po) using 10 cats per dose level at 60 min (control day/ test day); 9/113
Felis catus [30] = assay: Average food consumed at the dose of 0.50 mg/kg (po) using 10 cats per dose level at 30 min (control day/ test day); 24/93; conditions: dose 0.5 mg/kg; method in brief: as §1
Felis catus [31] = assay: Average food consumed at the dose of 0.031 mg/kg (po) using 10 cats per dose level at 180 min (control day/ test day); 34/172
Felis catus [32] = assay: Average food consumed at the dose of 0.031 mg/kg (po) using 10 cats per dose level at 30 min (control day/ test day); 18/88
Felis catus [33] = assay: Average food consumed at the dose of 0.25 mg/kg (po) using 10 cats per dose level at 60 min (control day/ test day); 46/128; method in brief: as §1
Felis catus [34] = assay: Average food consumed at the dose of 0.031 mg/kg (po) using 10 cats per dose level at 30 min (control day/ test day); 25/67
Felis catus [35] = assay: Average food consumed at the dose of 0.25 mg/kg (po) using 10 cats per dose level at 180 min (control day/ test day); 40/210
Felis catus [36] = assay: Average food consumed at the dose of 0.25 mg/kg (po) using 10 cats per dose level at 30 min (control day/ test day); 37/98; method in brief: as §1
Felis catus [37] = assay: Average food consumed at the dose of 0.50 mg/kg (po) using 10 cats per dose level at 180 min (control day/ test day); 35/194; conditions: dose 0.5 mg/kg; method in brief: as §1
Felis catus [38] = assay: Average food consumed at the dose of 0.031 mg/kg (po) using 10 cats per dose level at 180 min (control day/ test day); 52/182
Felis catus [39] = assay: Average food consumed at the dose of 0.031 mg/kg (po) using 10 cats per dose level at 60 min (control day/ test day); 25/105

For `CN1CCC(=C2c3ccccc3CCc3ccc(C(=O)O)cc32)CC1.Cl`, the Average consumed (Felis catus [1]) was 126 g, the Average consumed (Felis catus [2]) was 174 g and the Average consumed (Felis catus [3]) was 97 g. The Average consumed (Felis catus [4]) was 118 g, the Average consumed (Felis catus [5]) was 145 g and the Average consumed (Felis catus [6]) was 88 g. The Average consumed (Felis catus [7]) was 180 g, the Average consumed (Felis catus [8]) was 84 g and the Average consumed (Felis catus [9]) was 102 g. The Average consumed (Felis catus [10]) was 139 g, the Average consumed (Felis catus [11]) was 68 g and the Average consumed (Felis catus [12]) was 53 g. For the same compound, the Average consumed (Felis catus [13]) was 102 g, the Average consumed (Felis catus [14]) was 134 g and the Average consumed (Felis catus [15]) was 83 g.

`CN1CCC(=C2c3ccccc3CCn3cccc32)CC1.O=C(O)C(=O)O` showed an Average consumed (Felis catus [16]) of 159 g, an Average consumed (Felis catus [17]) of 74 g and an Average consumed (Felis catus [18]) of 166 g. It also gave an Average consumed (Felis catus [19]) of 52 g, an Average consumed (Felis catus [20]) of 137 g and an Average consumed (Felis catus [21]) of 106 g. For the same compound, the Average consumed (Felis catus [22]) was 91 g, the Average consumed (Felis catus [23]) was 77 g and the Average consumed (Felis catus [24]) was 175 g. The Average consumed (Felis catus [25]) was 117 g, the Average consumed (Felis catus [26]) was 124 g and the Average consumed (Felis catus [27]) was 133 g.

With `CN1CCC(=C2c3cc(C(=O)O)ccc3C=Cn3cccc32)CC1.Cl` the Average consumed (Felis catus [28]) was 114 g, the Average consumed (Felis catus [29]) was 98 g and the Average consumed (Felis catus [30]) was 78 g. For the same compound, the Average consumed (Felis catus [31]) was 145 g, the Average consumed (Felis catus [32]) was 65 g and the Average consumed (Felis catus [33]) was 112 g. It also gave an Average consumed (Felis catus [34]) of 55 g, an Average consumed (Felis catus [35]) of 176 g and an Average consumed (Felis catus [36]) of 73 g. The Average consumed (Felis catus [37]) was 170 g, the Average consumed (Felis catus [38]) was 184 g and the Average consumed (Felis catus [39]) was 84 g.
